The source of these data is ChEMBL document CHEMBL4052637, “Discovery and Characterization of R/S-N-3-Cyanophenyl-N'-(6-tert-butoxycarbonylamino-3,4-dihydro-2,2-dimethyl-2H-1-benzopyran-4-yl)urea, a New Histone Deacetylase Class III Inhibitor Exerting Antiproliferative Activity against Cancer Cell Lines” (J Med Chem, 2017).

In one assay the test system is HCC 2998. The experiment in a line: Growth inhibition of human HCC2998 cells after 48 hrs by SRB assay. The class given is functional. Particulars: HCC 2998, 48 h.
In the next assay the test system is Hs 683. The experiment in a line: Cell cycle arrest in human Hs683 cells assessed as accumulation at sub-G1 phase at IC50 for MTT assay after 24 to 48 hrs by propidium iodide staining-based flow cytometry. The class given is functional. The method in brief:
(§1)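 Cells were exposed to compound at the IC50 for each line from the 72 h MTT assay, or to a reference HDAC inhibitor at 2 μM. Cell cycle distribution was analyzed after 24 and 48 h. Results are mean ± SD of three independent experiments, with p values against control cells.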

A further assay has as its system NCI-H23. The experiment in a line: Growth inhibition of human NCI-H23 cells after 48 hrs by SRB assay. The class given is functional. To be noted: NCI-H23, 48 h.
A further assay relates to SW1573/2R120. The experiment in a line: Antiproliferative activity against human SW1573/2R120 cells overexpressing ABCC1/LRP after 72 hrs by MTT assay. The class given is functional, cell-based. The essentials: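 MTT assay: cells in RPMI 1640 with 10% heat-inactivated FCS at 37 °C and 5% CO2 were seeded 24 h before treatment. They were exposed 72 h to compound at 0.01–100 μM, with DMSO as solvent.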

In a further assay the test system is SNB-75. Description: Growth inhibition of human SNB75 cells after 48 hrs by SRB assay. The class given is functional. To be noted: SNB-75, 48 h.
Another assay has as its system Malme-3M. Description: Growth inhibition of human MALME-3M cells after 48 hrs by SRB assay. The class given is functional.
The target of assay [1] is Histone deacetylase 3 (Homo sapiens) (UniProt O15379). The experiment in a line: Inhibition of His-tagged recombinant human HDAC3 expressed in baculovirus infected insect cells at 0.1 to 100 uM using Fluor-de-Lys-SIRT1 as substrate after 15 mins by fluorescence assay.
A further assay has as its system LOX IMVI. Description: Growth inhibition of human LOXIMVI cells after 48 hrs by SRB assay. The class given is functional.
The subject of assay [2] is U-373MG ATCC. The experiment in a line: Inhibition of spheroid forming capacity of human U373 cells assessed as decrease in surface area of tumor spheroids at 5 to 10 uM treated for 24 hrs measured after 96 hrs by bright field microscopic method. The class given is functional, cell-based. The essentials: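 Spheroids formed from 1 × 10^3 cells in 25 μL. Cells were pretreated 24 h with compound then left untreated 96 h, or untreated spheroids were cultured 96 h with compound. Surface measured from bright-field images; volume in voxels from 3D plots after image segmentation. Mean ± SD of three independent experiments.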

Assay [3] deals with T1, NAD-dependent protein deacetylase sirtuin-2 (Homo sapiens) (UniProt Q8IXJ6).
T1 sequence (whole entry): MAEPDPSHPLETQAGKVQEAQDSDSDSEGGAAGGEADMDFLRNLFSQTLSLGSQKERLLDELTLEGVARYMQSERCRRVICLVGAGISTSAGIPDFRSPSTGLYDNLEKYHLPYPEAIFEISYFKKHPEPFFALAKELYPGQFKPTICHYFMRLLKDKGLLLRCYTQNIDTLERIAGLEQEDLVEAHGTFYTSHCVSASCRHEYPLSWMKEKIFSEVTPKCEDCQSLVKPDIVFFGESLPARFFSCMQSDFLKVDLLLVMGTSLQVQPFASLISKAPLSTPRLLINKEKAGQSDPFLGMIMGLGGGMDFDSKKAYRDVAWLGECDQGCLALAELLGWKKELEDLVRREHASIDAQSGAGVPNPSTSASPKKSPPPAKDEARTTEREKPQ
The experiment in a line: Inhibition of SIRT2 in human U373 cells assessed as increase of alpha-tubulin acetylation at 10 uM after 8 hrs by Western blotting method relative to control. The class given is cell-based.

The subject of another assay is OVCAR-5. Description: Growth inhibition of human OVCAR5 cells after 48 hrs by SRB assay. The format is functional. To be noted: OVCAR-5, 48 h.
For assay [4], the system named is U-373MG ATCC. Description: Cell cycle arrest in human U373 cells assessed as accumulation at sub-G1 phase at IC50 for MTT assay after 24 to 48 hrs by propidium iodide staining-based flow cytometry. The format is functional. The method in brief: as §1
Assay [5] can be described thus: Selectivity index, ratio of IC50 for mouse astrocytes to IC50 for human U373 cells.
Another assay has as its system ACHN. The experiment in a line: Growth inhibition of human ACHN cells after 48 hrs by SRB assay. The format is functional.
The test system of the next assay is SF-268. Description: Growth inhibition of human SF268 cells after 48 hrs by SRB assay. To be noted: SF-268, 48 h. The class given is functional.
Another assay deals with T47D. Description: Growth inhibition of human T47D cells after 48 hrs by SRB assay. The format is functional.
Another assay concerns UACC-257. The experiment in a line: Growth inhibition of human UACC257 cells after 48 hrs by SRB assay. The format is functional. Particulars: UACC-257, 48 h.
Another assay relates to CAKI-1. The experiment in a line: Growth inhibition of human Caki1 cells after 48 hrs by SRB assay. The format is functional. To be noted: CAKI-1, 48 h.
For assay [6], the target named is T1, NAD-dependent protein deacetylase sirtuin-2 (Homo sapiens). The experiment in a line: Inhibition of SIRT2 in human U373 cells assessed as increase of alpha-tubulin acetylation at 5 uM after 8 hrs by Western blotting method relative to control. The class given is cell-based.
Another assay relates to MOLT-4. Description: Growth inhibition of human MOLT4 cells after 48 hrs by SRB assay. The class given is functional. To be noted: MOLT-4, 48 h.
Assay [7] can be described thus: Selectivity index, ratio of IC50 for mouse astrocytes to IC50 for human T98G cells.
The next assay concerns BT-549. The experiment in a line: Growth inhibition of human BT549 cells after 48 hrs by SRB assay. The format is functional. To be noted: BT-549, 48 h.
The subject of the next assay is OVCAR-8. The experiment in a line: Growth inhibition of human OVCAR8 cells after 48 hrs by SRB assay. Particulars: OVCAR-8, 48 h. The class given is functional.
For assay [8], the target named is T2, NAD-dependent protein deacetylase sirtuin-1 (Homo sapiens) (UniProt Q96EB6).
T2 sequence (whole entry): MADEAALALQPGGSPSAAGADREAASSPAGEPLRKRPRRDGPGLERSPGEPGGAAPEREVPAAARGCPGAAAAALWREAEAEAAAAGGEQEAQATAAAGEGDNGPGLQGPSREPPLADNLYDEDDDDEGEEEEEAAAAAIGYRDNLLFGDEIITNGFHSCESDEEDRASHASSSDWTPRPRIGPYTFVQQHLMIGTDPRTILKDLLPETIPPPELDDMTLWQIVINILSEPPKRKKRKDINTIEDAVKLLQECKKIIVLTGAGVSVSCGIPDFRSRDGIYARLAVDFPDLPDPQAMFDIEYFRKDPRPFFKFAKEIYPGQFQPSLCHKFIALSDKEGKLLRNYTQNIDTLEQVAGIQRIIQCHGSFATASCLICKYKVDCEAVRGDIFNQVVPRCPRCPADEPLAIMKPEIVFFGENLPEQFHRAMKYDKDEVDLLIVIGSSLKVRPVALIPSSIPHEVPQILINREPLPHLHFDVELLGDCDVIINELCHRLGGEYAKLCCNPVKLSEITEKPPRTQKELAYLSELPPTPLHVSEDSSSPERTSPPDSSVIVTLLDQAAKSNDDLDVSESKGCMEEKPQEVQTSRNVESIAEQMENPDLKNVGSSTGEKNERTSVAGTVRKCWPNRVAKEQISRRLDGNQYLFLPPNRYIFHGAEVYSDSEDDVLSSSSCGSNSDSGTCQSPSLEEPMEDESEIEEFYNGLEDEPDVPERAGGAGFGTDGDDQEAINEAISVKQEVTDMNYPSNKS
The experiment in a line: Inhibition of SIRT1 in human U373 cells assessed as increase of histone H4 acetylation at 2.5 uM after 8 hrs by Western blotting method relative to control. The class given is cell-based.

The source made the active and inactive calls. The rule behind the calls is not given here. Where only a bound is given, the exact number is not on record here.

Histone deacetylase 3 (Homo sapiens), sequence (O15379 whole entry): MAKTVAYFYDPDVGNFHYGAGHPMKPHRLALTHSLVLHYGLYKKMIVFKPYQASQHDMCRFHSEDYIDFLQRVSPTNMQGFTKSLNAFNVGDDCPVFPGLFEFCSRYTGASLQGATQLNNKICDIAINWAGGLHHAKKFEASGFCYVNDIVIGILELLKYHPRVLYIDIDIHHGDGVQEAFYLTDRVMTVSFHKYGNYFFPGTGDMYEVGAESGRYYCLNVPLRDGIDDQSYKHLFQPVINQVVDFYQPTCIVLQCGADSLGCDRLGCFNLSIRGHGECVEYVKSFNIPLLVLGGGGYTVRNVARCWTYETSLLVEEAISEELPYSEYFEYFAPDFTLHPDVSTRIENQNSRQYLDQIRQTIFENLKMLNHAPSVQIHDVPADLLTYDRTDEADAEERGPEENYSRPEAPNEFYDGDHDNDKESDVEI

In the case of `CC(C)(C)OC(=O)Nc1ccc2c(c1)C(NC(=O)Nc1cccc(C#N)c1)CC(C)(C)O2` (centres undefined), the GI50 in the assay on HCC 2998 was 5.13 µM; with NCI-H23, 1.12 µM; in the assay with SNB-75, 5.89 µM; in the assay on Malme-3M, 4.07 µM; in the assay with LOX IMVI, 1.62 µM; in the assay with OVCAR-5 it was 33.9 µM. The GI50 in the assay on ACHN was 3.8 µM; with SF-268 it was 5.01 µM; in the assay on T47D, 2.69 µM; in the assay with UACC-257, 0.871 µM; with CAKI-1 it was 2.45 µM; in the assay on MOLT-4 it was 2.09 µM. Moreover, the concentration for 50% growth inhibition (GI50) in the assay with BT-549 is 3.8 µM; in the assay on OVCAR-8 it was 3.16 µM. Moreover, the outcome with Hs 683 and in the assay with U-373MG ATCC [4] was inactive. In addition, in the assay on SW1573/2R120, the outcome was Active. Besides, in assay [1], the inhibition entry is “inactive”. In addition, in the assay with U-373MG ATCC [2], the inhibition entry is “Active”. Moreover, the fold change (FC) in [3] was determined as 8.6; in [6], 5.9; in assay [8], 1. Further, the “Ratio IC50” value in assay [5] and in assay [7] was more than 10 each time.
